Tests used:
Format in all cases: functional
LOX IMVI = assay: Growth inhibition of human LOXIMVI cells after 48 hrs by sulforhodamine B assay
Outline: (§1)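 NCI 60-human-tumor-cell-line panel, with compounds tested over a 5-log dose range. Values are taken from dose-response curves as log10 molar concentrations: GI50 is 50% net growth inhibition, TGI is total growth inhibition, and LC50 is 50% net cell death.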

RXF 393 = assay: Growth inhibition of human RXF393 cells after 48 hrs by sulforhodamine B assay; conditions: RXF 393, 48 h; outline: as §1
EKVX = assay: Growth inhibition of human EKVX cells after 48 hrs by sulforhodamine B assay; outline: as §1
SF-268 [1] = assay: Growth inhibition of human SF268 cells after 48 hrs by sulforhodamine B assay; conditions: SF-268, 48 h; outline: as §1
SF-539 = assay: Growth inhibition of human SF539 cells after 48 hrs by sulforhodamine B assay; conditions: SF-539, 48 h; outline: as §1
DU-145 = assay: Growth inhibition of human DU145 cells after 48 hrs by sulforhodamine B assay; conditions: DU-145, 48 h; outline: as §1
BT-549 = assay: Growth inhibition of human BT549 cells after 48 hrs by sulforhodamine B assay; conditions: BT-549, 48 h; outline: as §1
CCRF-CEM = assay: Growth inhibition of human CCRF-CEM cells after 48 hrs by sulforhodamine B assay; outline: as §1
MCF7 [2] = assay: Anticancer activity against human MCF7 cells assessed as cell growth at 100 uM after 48 hrs by sulforhodamine B assay; conditions: MCF7, 48 h, read-out: Activity
SK-MEL-2 = assay: Growth inhibition of human SK-MEL-2 cells after 48 hrs by sulforhodamine B assay; conditions: SK-MEL-2, 48 h; outline: as §1
SK-MEL-28 = assay: Growth inhibition of human SK-MEL-28 cells after 48 hrs by sulforhodamine B assay; conditions: SK-MEL-28, 48 h; outline: as §1
MOLT-4 = assay: Growth inhibition of human MOLT4 cells after 48 hrs by sulforhodamine B assay; conditions: MOLT-4, 48 h; outline: as §1
IGROV-1 = assay: Growth inhibition of human IGROV1 cells after 48 hrs by sulforhodamine B assay; conditions: IGROV-1, 48 h; outline: as §1
MCF7 [3] = assay: Growth inhibition of human MCF7 cells after 48 hrs by sulforhodamine B assay; conditions: MCF7, 48 h; outline: as §1
NCI-H460 [4] = assay: Growth inhibition of human NCI-H460 cells after 48 hrs by sulforhodamine B assay; conditions: NCI-H460, 48 h; outline: as §1
HOP-92 = assay: Growth inhibition of human HOP92 cells after 48 hrs by sulforhodamine B assay; conditions: HOP-92, 48 h; outline: as §1
SNB-75 = assay: Growth inhibition of human SNB75 cells after 48 hrs by sulforhodamine B assay; conditions: SNB-75, 48 h
Outline: (§2)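 Run in the NCI 60-human-tumour-cell-line panel, tested over a 5-log dose range. Dose–response curves gave three values per cell line, each as a log10 molar concentration: GI50 (50% inhibition of net cell growth), TGI (total inhibition of net growth) and LC50 (50% net cell death). The mean graph midpoint is the arithmetic mean over all lines, with insensitive lines entered at the highest concentration tested.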

SR = assay: Growth inhibition of human SR cells after 48 hrs by sulforhodamine B assay; outline: as §2
HCT-15 = assay: Growth inhibition of human HCT15 cells after 48 hrs by sulforhodamine B assay; conditions: HCT-15, 48 h; outline: as §1
Malme-3M = assay: Growth inhibition of human MALME-3M cells after 48 hrs by sulforhodamine B assay; outline: as §1
PC-3 = assay: Growth inhibition of human PC3 cells after 48 hrs by sulforhodamine B assay; conditions: PC-3, 48 h; outline: as §1
UACC-62 = assay: Growth inhibition of human UACC62 cells after 48 hrs by sulforhodamine B assay; conditions: UACC-62, 48 h; outline: as §2
NCI-H460 [5] = assay: Anticancer activity against human NCI-H460 cells assessed as cell growth at 100 uM after 48 hrs by sulforhodamine B assay; conditions: NCI-H460, 48 h, read-out: Activity
ACHN = assay: Growth inhibition of human ACHN cells after 48 hrs by sulforhodamine B assay
[6] = Growth inhibition of human Hs 578T cells after 48 hrs by sulforhodamine B assay; outline: as §1
SK-MEL-5 = assay: Growth inhibition of human SK-MEL-5 cells after 48 hrs by sulforhodamine B assay; conditions: SK-MEL-5, 48 h; outline: as §1
NCI-H226 = assay: Growth inhibition of human NCI-H226 cells after 48 hrs by sulforhodamine B assay; conditions: NCI-H226, 48 h; outline: as §1
KM12 = assay: Growth inhibition of human KM12 cells after 48 hrs by sulforhodamine B assay; conditions: KM12, 48 h; outline: as §1
SF-268 [7] = assay: Anticancer activity against human SF268 cells assessed as cell growth at 100 uM after 48 hrs by sulforhodamine B assay; conditions: SF-268, 48 h, read-out: Activity
[8] = read-out: pLC50 (the source's name) (converted)

## COc1ccc(CNc2nc3cc(N)cc(N)c3nc2-c2ccccc2)cc1OC
LOX IMVI
  GI50: 3.09 µM
  LC50: > 100 µM
LOX IMVI; read-out: pTGI (converted)
  TGI: 14.1 µM
RXF 393
  GI50: 19.1 µM
RXF 393; [8]
  CC50: > 100 µM
RXF 393; read-out: pTGI (converted)
  TGI: > 100 µM
EKVX
  GI50: 5.89 µM
  LC50 (50% net cell kill): > 100 µM
EKVX; read-out: pTGI (converted)
  TGI: 30.2 µM
SF-268 [1]
  GI50: 14.8 µM
  LC50: > 100 µM
SF-268 [1]; read-out: pTGI (converted)
  TGI: 60.3 µM
SF-539
  GI50: 20 µM
  LC50: > 100 µM
SF-539; read-out: pTGI (converted)
  TGI: 45.7 µM
DU-145
  GI50: 460 nM
DU-145; [8]
  CC50: > 100 µM
DU-145; read-out: pTGI (converted)
  TGI: 87.1 µM
BT-549
  GI50: 13.5 µM
BT-549; [8]
  CC50: 79.4 µM
BT-549; read-out: pTGI (converted)
  TGI: 32.4 µM
CCRF-CEM
  GI50: 3.47 µM
  LC50: > 100 µM
CCRF-CEM; read-out: pTGI (converted)
  TGI: 70.8 µM
MCF7 [2]
  growth at 100 µM: 0%
SK-MEL-2
  GI50: 8.71 µM
SK-MEL-2; [8]
  CC50: > 100 µM
SK-MEL-2; read-out: pTGI (converted)
  TGI: 30.2 µM
SK-MEL-28
  GI50: 13.5 µM
SK-MEL-28; [8]
  CC50: 67.6 µM
SK-MEL-28; read-out: pTGI (converted)
  TGI: 30.2 µM
MOLT-4
  GI50: 3.47 µM
  LC50: > 100 µM
MOLT-4; read-out: pTGI (converted)
  TGI: > 100 µM
IGROV-1
  GI50: 11.5 µM
IGROV-1; [8]
  CC50: > 100 µM
IGROV-1; read-out: pTGI (converted)
  TGI: 40.7 µM
MCF7 [3]
  GI50: 25.7 µM
MCF7 [3]; [8]
  CC50: > 100 µM
MCF7 [3]; read-out: pTGI (converted)
  TGI: > 100 µM
NCI-H460 [4]
  GI50: 24 µM
  LC50 (50% net cell kill): > 100 µM
NCI-H460 [4]; read-out: pTGI (converted)
  TGI: 91.2 µM
HOP-92
  GI50: 13.5 µM
  LC50 (50% net cell death): 66.1 µM
HOP-92; read-out: pTGI (converted)
  TGI: 29.5 µM
SNB-75
  GI50: 16.2 µM
  LC50: 97.7 µM
SNB-75; read-out: pTGI (converted)
  TGI: 39.8 µM
SR
  GI50: 3.31 µM
  LC50 (concentration giving 50% net cell death): > 100 µM
SR; read-out: pTGI (converted)
  TGI: 18.2 µM
HCT-15
  GI50: 30.2 µM
  LC50: > 100 µM
HCT-15; read-out: pTGI (converted)
  TGI: > 100 µM
Malme-3M
  GI50: 5.62 µM
Malme-3M; [8]
  CC50: 47.9 µM
Malme-3M; read-out: pTGI (converted)
  TGI: 18.6 µM
PC-3
  GI50: 8.32 µM
PC-3; [8]
  CC50: 83.2 µM
PC-3; read-out: pTGI (converted)
  TGI: 27.5 µM
UACC-62
  GI50: 12.9 µM
UACC-62; [8]
  CC50: 53.7 µM
UACC-62; read-out: pTGI (converted)
  TGI: 26.3 µM
NCI-H460 [5]
  growth at 100 µM: 3%
ACHN
  GI50: 13.8 µM
ACHN; [8]
  CC50: 81.3 µM
ACHN; read-out: pTGI (converted)
  TGI: 33.1 µM
[6]
  GI50: 33.9 µM
[6]; [8]
  CC50: > 100 µM
[6]; read-out: pTGI (converted)
  TGI: > 100 µM
SK-MEL-5
  GI50: 10 µM
SK-MEL-5; [8]
  CC50: 77.6 µM
SK-MEL-5; read-out: pTGI (converted)
  TGI: 27.5 µM
NCI-H226
  GI50: 14.5 µM
  LC50: 64.6 µM
NCI-H226; read-out: pTGI (converted)
  TGI: 30.9 µM
KM12
  GI50: 13.2 µM
  LC50 (50% net cell kill): 72.4 µM
KM12; read-out: pTGI (converted)
  TGI: 30.9 µM
SF-268 [7]
  growth at 100 µM: 47%
